Only some compounds are listed: those with a hit (about 3.8% of all), similar ones and a draw of the others.
hERG rescue = shields human hERG channel from block by proarrhythmic agents. Q12809. CHO-hERG, FluxOR thallium flux, dofetilide IC70 present. activation (rescue from dofetilide block), less the hit threshold, % at 10 µM. AID 1511. 310,000 compounds, 0.51% hits;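 active = activation above the mean of controls blocked by dofetilide plus 5 SD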;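 note: thallium influx through hERG after potassium depolarization seen as dye fluorescence rise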
KCNK3 inh = human KCNK3 channel inhibition, primary screen | O14649 | CHO-KCNK3 thallium flux, FluxOR fluorescence; stronger effect = lower value | B-score at 10 µM | 340,000 compounds, 0.84% hits | AID 602410;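 active = B-score under library mean minus 4 SD, starting fluorescence ratio at most library mean plus 5 SD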;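 note: more negative B-score means stronger inhibition of thallium flux through KCNK3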
Kir21 inh = blocks the mouse Kir2.1 inward-rectifier potassium channel; HEK293-Kir2.1, FluxOR thallium flux fluorescence; stronger effect = lower value; B-score at 10 µM; 310,000 compounds, 0.85% hits; AID 1672;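 active = fluorescence ratio B-score at or below minus 3 SD of library scores, with starting-brightness B-score within 2 SD, cut at about -4.2 in these data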;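 note: channel flux triggered by added potassium and thallium sulfate stimulus; B-score of peak minus minimum fluorescence over baseline after thallium stimulus; more negative B-score means stronger Kir2.1 block with less thallium influx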
Target sequence (P35561 whole entry, looked up): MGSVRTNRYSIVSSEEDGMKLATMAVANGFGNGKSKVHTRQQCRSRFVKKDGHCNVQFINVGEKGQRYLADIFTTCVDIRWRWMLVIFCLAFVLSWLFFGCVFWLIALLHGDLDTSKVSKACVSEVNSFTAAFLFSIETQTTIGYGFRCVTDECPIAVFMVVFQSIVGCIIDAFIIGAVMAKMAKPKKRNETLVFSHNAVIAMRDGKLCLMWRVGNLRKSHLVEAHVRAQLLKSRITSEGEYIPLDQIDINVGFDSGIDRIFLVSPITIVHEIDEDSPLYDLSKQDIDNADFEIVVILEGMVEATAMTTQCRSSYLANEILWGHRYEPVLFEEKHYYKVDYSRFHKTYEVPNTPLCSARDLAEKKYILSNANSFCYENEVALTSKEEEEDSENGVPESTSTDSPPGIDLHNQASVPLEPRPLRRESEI
KCNK9 inh = inhibitors of human KCNK9 two-pore domain potassium channel; 310,000 compounds, 1.2% hits; AID 488922; B-score at 10 µM; HEK293 KCNK9, FluxOR thallium flux fluorescence; stronger effect = lower value; Q9NPC2;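 active = ratio B-score over 3 SD below the library mean, with starting fluorescence within 5 SD of its mean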;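 note: negative B-score means less thallium flux so channel inhibition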
KCNQ1 act = potentiators or activators of human KCNQ1 potassium channel; P51787; CHO-K1 KCNQ1, thallium flux FluxOR fluorescence; stronger effect = higher value; B-score at 10 µM; 310,000 compounds, 0.35% hits; AID 2648;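 active = fluorescence ratio B-score, a plate-corrected score, at least three library SD, with initial intensity B-score within 5 SD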
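Assay system: CHO-K1 cells stably expressing KCNQ1. Medium: assay buffer for compound exposure, DMSO matched across wells. Timing: 37 °C overnight plating, 90-min dark dye load, 20-min compound pretreatment. Signal: kinetic FluxOR fluorescence, 10 s baseline plus 110 s post-stimulus.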
KCNQ1 inh = human KCNQ1 channel inhibition. B-score at 10 µM. CHO-K1 KCNQ1, FluxOR thallium flux fluorescence; stronger effect = higher value. P51787. 310,000 compounds, 1.3% hits;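 active = compounds whose thallium flux B-score, printed positive for inhibition, exceeds three library SD while starting fluorescence stays within three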;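 note: channel opened by potassium depolarization with thallium stimulus after 20 min compound exposure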
* = called active by the depositor; i = inactive; x = not tested or not shown.

SMILES | hERG rescue | KCNK3 inh | Kir21 inh | KCNK9 inh | KCNQ1 act | KCNQ1 inh
COc1ccc(CCC(=O)O)cc1OC | -6.8 | i | 0.88 | i | i | i
Cc1nc2ccccc2c(=O)n1CCCN1CCOCC1 | 5.8* | i | -0.67 | i | i | i
Cc1ccc(-n2nc3ccc(N)cc3n2)c(C)c1 | 7.0* | i | 0.02 | i | i | i
Cc1cccc(Nc2nc(N)c([N+](=O)[O-])c(NCc3ccccc3)n2)c1 | -8.5 | i | -2.24 | i | i | 7*
COc1ccc(CCN(Cc2cccs2)S(=O)(=O)c2ccc(C(=O)O)cc2)cc1OC | -16.7 | i | -0.87 | i | i | i
O=C(NC12CC3CC(CC(C3)C1)C2)c1cc2nc(-c3ccco3)cc(C(F)(F)F)n2n1 | -3.3 | i | 0.61 | i | i | 6*
CN(C)CCNC(=O)COc1ccc(C23CC4CC(CC(C4)C2)C3)cc1 | -24.2 | i | -6.53* | i | i | i
COc1ccc(-c2ccc(CCC(=O)O)n2CC(=O)Nc2ccccc2C)cc1 | -2.2 | i | -0.17 | i | i | i
COc1cccc(-c2ncc3ccccc3c2COC(=O)c2ccco2)c1 | x | i | x | x | x | x
CCOc1ccccc1OCCCCCc1c(C)n[nH]c1C | -23.1 | i | -4.81* | i | i | i
CCCC1=Nc2cc(C(=O)N3CCC(C(=O)OCC)CC3)ccc2Sc2ccccc21 | -9.1 | i | -0.84 | i | i | i
O=C(NNC(=O)c1cc2ccccc2cc1O)NC1CCCCC1 | -8.2 | i | 0.01 | i | i | i
CCN(CC(=O)Nc1c(F)cccc1F)C(=O)c1ccc(OCc2c(C)noc2C)cc1 | x | i | x | x | x | x
O=C(NC(Nc1nc2ccc([N+](=O)[O-])cc2s1)(C(F)(F)F)C(F)(F)F)c1cccnc1 | -16.8 | i | -5.69* | i | i | 12*
Cn1c(-c2ccccc2)cnc1SCC(=O)N1CCCc2ccccc21 | -9.4 | i | -7.46* | i | i | i
COc1ccc(Br)cc1/C=N/N1CCN(Cc2ccccc2Cl)CC1 | -1.2 | i | 0.26 | i | i | 8*
O=C(CCS(=O)(=O)c1ccc(Br)s1)NC1CCCCCC1 | -5.1 | i | -11.3* | i | i | i
O=c1c(C(c2ccc(O)cc2)c2c(O)nc3n(c2=O)CCS3)c(O)nc2n1CCS2 | 6.7* | i | 0.25 | i | i | i
COc1ccc(-c2cc(C(=O)N3CCCc4ccccc43)no2)cc1 | -10.7 | i | 0.02 | i | i | i
Cc1ccc(OCCCCNC2CCCC(C)C2C)c(C)c1 (stereo not drawn) | -6.4 | i | -7.41* | i | i | 6*
COc1ccc(Br)c(/C=N/NC(=O)COc2ccc(-c3ccccc3)cc2)c1 | -12.6 | -9.24* | -0.3 | i | i | i
CCNC(=O)CSc1nnc(-c2cccc(S(=O)(=O)N(CC)CC)c2)n1CCc1ccccc1 | -7.6 | i | 0.02 | i | i | i
COc1ccc(-c2noc(CNC(=O)CCCN3C(=O)[C@H]4CC=CC[C@H]4C3=O)n2)cc1 | -8.8 | i | -1.02 | i | i | i
Cc1ccc2nc(-c3ccccc3)cc(C(=O)N3CCN(c4ccccc4O)CC3)c2c1 | -34.7 | i | 1.69 | i | i | 12*
CN1CCN(CCCNC(=O)c2ccc(/C=C3\Sc4ccccc4N(Cc4ccccc4F)C3=O)cc2)CC1 | -39.0 | i | -0.9 | i | i | i
SMILES | hERG rescue | KCNK3 inh | Kir21 inh | KCNK9 inh | KCNQ1 act | KCNQ1 inh
CC1CC(C)CN(CCCSc2ccccc2)C1 (stereo not drawn) | -6.7 | i | 0.58 | i | i | i
CCOC(=O)c1c(Cc2ccccc2)c[nH]c1C | -12.9 | i | -0.31 | i | i | i
O=C(c1cccc(C(F)(F)F)c1)C1CCCN(C(=O)CN2CCOC2=O)C1 (stereo not drawn) | -4.8 | i | -0.63 | i | i | i
CCCCOc1ccc(C(=O)N/N=C/c2ccc(OCCN3CCCCC3)c(OC)c2)cc1 | -14.8 | i | -3.08 | i | i | 6*
O=C(Nc1cnn(C23CC4CC(CC(C4)C2)C3)c1)c1cnn2c(C(F)(F)F)cc(-c3ccco3)nc12 | -26.4 | i | -0.25 | i | i | 11*
COc1ccccc1CNCC(O)(c1ccc(F)cc1)c1ccc(F)cc1 | -15.8 | i | -5.92* | i | i | i
Cc1cc(S(=O)(=O)NCc2ccncc2)c(C)cc1Br | -15.2 | i | -0.55 | i | i | 6*
Cc1cc(C)c2nc(N3CCC(C(=O)NCCCN4CC(C)CC(C)C4)CC3)sc2c1 (stereo not drawn) | -14.6 | i | -6.78* | i | i | i
CCN(CC1CCCO1)C(=O)CCc1nnc(CCc2ccc(OC)cc2)o1 (stereo not drawn) | -6.9 | i | -1.68 | i | i | i
CC(=O)Nc1ccc(OC(=O)c2ccco2)cc1 | -2.7 | i | -0.61 | i | i | i
CC(C)N(Cc1nc(-c2ccccc2)no1)C(=O)CN1C(=O)c2ccccc2C1=O | -4.5 | i | -1.03 | i | i | i
N#CCC(=N)N1CCN(c2ccc(F)cc2)CC1 | -4.0 | i | 0.85 | i | i | i
CC1CC(C)CN(C(=O)c2cccc(S(=O)(=O)Nc3cc(C(F)(F)F)ccc3Cl)c2)C1 (stereo not drawn) | -13.4 | i | -1.21 | i | i | 7*
COc1ccc(C(CNC(=O)C(C)Sc2ccccc2)N2CCOCC2)cc1 (stereo not drawn) | x | i | x | x | x | x
COc1cccc(NC(=O)c2oc3ccccc3c2NC(=O)c2ccc3c(c2)OCO3)c1 | -12.9 | i | 0.28 | -7.86* | i | i
Nc1nc2ccccc2n1CCOc1ccc(Br)cc1 | -18.0 | i | -10.9* | i | i | i
COc1ccc(CNCc2ccc(C(F)(F)F)cc2)cc1OC | -2.4 | i | 0.39 | i | i | i
C=CCn1c(O)c(N=NC(=S)Nc2ccccc2C)c2cc(S(=O)(=O)N3CCOCC3)ccc21 | -2.1 | i | -0.46 | i | 9* | i
C[C@H](CO)N1C[C@H](C)[C@@H](CN(C)S(=O)(=O)c2cccs2)Oc2c(NS(=O)(=O)c3ccccc3)cccc2C1=O | x | i | x | x | x | x
Cc1cccc(CCN=c2c([N+](=O)[O-])nn(-c3ccccc3)n2O)c1 | -8.2 | i | -4.26* | i | i | i

Screens from PubChem BioAssay.
